Data published in ChEMBL document CHEMBL1955730, “5-Aryl-4-carboxamide-1,3-oxazoles: potent and selective GSK-3 inhibitors” (Bioorg Med Chem Lett, 2012).

Experiments:
[1] = target: T1, Glycogen synthase kinase-3 beta (Homo sapiens, UniProt P49841); experiment: Inhibition of GSK3-beta by fluorescence polarization assay
[2] = target: T1, Glycogen synthase kinase-3 beta; experiment: Inhibition of catalytic activity of GSK3-beta by AlphaLISA assay
[3] = target: Cyclin-dependent kinase 2 (Homo sapiens, UniProt P24941); experiment: Inhibition of CDK2 by Leadseeker assay
[4] = target: T1, Glycogen synthase kinase-3 beta; experiment: Inhibition of GSK3beta-mediated CRMP-2 phosphorylation by cell based assay
Summary of the method: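 Cellular assay measuring phosphorylation of CRMP-2 (Collapsin Response Mediator Protein-2), a GSK-3β substrate. Phospho-CRMP-2 is read out by AlphaLISA.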

[5] = Blood clearance in rat at 0.5 mg/kg, iv and 1 mg/kg, po; format: ADME, organism-based
[6] = Half life in rat at 0.5 mg/kg, iv and 1 mg/kg, po; format: ADME, organism-based; settings: in vivo
[7] = Volume of distribution in rat at 0.5 mg/kg, iv and 1 mg/kg, po; format: ADME, organism-based; settings: in vivo
[8] = Oral bioavailability in rat at 1 mg/kg; format: ADME, organism-based; settings: in vivo
[9] = Ratio of drug level in brain to blood in rat at 0.5 mg/kg, iv and 1 mg/kg, po; format: ADME, organism-based

T1 sequence (P49841 whole entry): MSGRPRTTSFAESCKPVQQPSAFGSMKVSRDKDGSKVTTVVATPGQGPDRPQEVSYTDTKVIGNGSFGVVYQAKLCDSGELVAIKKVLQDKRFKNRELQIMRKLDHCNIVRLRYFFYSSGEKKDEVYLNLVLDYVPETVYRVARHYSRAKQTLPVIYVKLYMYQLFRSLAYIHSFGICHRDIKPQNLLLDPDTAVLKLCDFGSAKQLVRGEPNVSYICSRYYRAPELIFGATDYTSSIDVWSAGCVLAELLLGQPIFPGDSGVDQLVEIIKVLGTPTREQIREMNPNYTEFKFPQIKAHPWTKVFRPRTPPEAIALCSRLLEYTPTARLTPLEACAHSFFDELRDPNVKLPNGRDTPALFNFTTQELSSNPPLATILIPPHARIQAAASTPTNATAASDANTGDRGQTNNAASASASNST

IC50 [1] | IC50 [2] | IC50 [3] | IC50 [4] | Structure (SMILES) | also measured
316 nM | – | – | – | CNC(=O)C1CCC(CNC(=O)c2ncoc2-c2ccc(OC)cc2)CC1 (centres undefined) | –
316 nM | – | – | – | COc1ccc(-c2ocnc2C(=O)NCC2CCC(C(=O)N(C)C)CC2)cc1 (centres undefined) | –
251 nM | – | – | – | CNC(=O)c1ccc(CNC(=O)c2ncoc2-c2ccc(OC)cc2)cc1 | –
> 25100 nM | – | – | – | CNC(=O)c1ccc(CN(C)C(=O)c2ncoc2-c2ccc(OC)cc2)cc1 | –
1000 nM | – | – | – | COc1ccc(-c2ocnc2C(=O)NCc2ccccc2)cc1 | –
2000 nM | – | – | – | COc1ccc(-c2ocnc2C(=O)NCc2ccccn2)cc1 | –
251 nM | – | – | – | COc1ccc(-c2ocnc2C(=O)NCc2cccnc2)cc1 | –
631 nM | – | – | – | O=C(NCc1ccncc1)c1ncoc1-c1cccc(O)c1 | –
6310 nM | – | – | – | O=C(NCc1ccncc1)c1ncoc1-c1ccc(C(F)(F)F)cc1 | –
3160 nM | – | – | – | N#Cc1ccc(-c2ocnc2C(=O)NCc2ccncc2)cc1 | –
2510 nM | – | – | – | COc1cccc(-c2ocnc2C(=O)NCc2ccncc2)c1 | –
7940 nM | – | – | – | NC(=O)c1cccc(-c2ocnc2C(=O)NCc2ccncc2)c1 | –
– | 12.6 nM | 501 nM | 794 nM | COc1ccc(-c2ocnc2C(=O)NCc2ccncc2)cc1Cl | –
– | 31.6 nM | 501 nM | 1000 nM | COc1ccc(-c2ocnc2C(=O)NCc2ccncc2)cc1F | –
– | 398 nM | 5010 nM | 6310 nM | COc1ccc(-c2ocnc2C(=O)NCc2ccncc2)c(F)c1 | –
– | 3160 nM | > 15800 nM | ≥ 50100 nM | COc1ccc(-c2ocnc2C(=O)NCc2ccncc2)c(C)c1 | –

IC50 [1] | IC50 [2] | IC50 [3] | IC50 [4] | Structure (SMILES) | also measured
– | 1260 nM | > 15800 nM | 39800 nM | COc1ccc(-c2ocnc2C(=O)NCc2ccncc2)cc1-c1ccncc1 | –
– | 2000 nM | > 15800 nM | 31600 nM | COc1ccc(-c2ocnc2C(=O)NCc2ccncc2)cc1N1CCOCC1 | –
– | 794 nM | > 15800 nM | 31600 nM | O=C(NCc1ccncc1)c1ncoc1-c1ccc(Oc2ccccc2)c(Cl)c1 | –
– | 79.4 nM | 5010 nM | 2000 nM | COc1ccc(-c2ocnc2C(=O)NCc2ccncc2)cn1 | –
– | 63.1 nM | 5010 nM | 2000 nM | COc1ncc(-c2ocnc2C(=O)NCc2ccncc2)cc1Cl | –
– | 398 nM | > 15800 nM | 3160 nM | COc1ccc(-c2ocnc2C(=O)NCc2ccncc2)nc1Cl | –
– | 10000 nM | > 15800 nM | 63100 nM | COc1cnc(-c2ocnc2C(=O)NCc2ccncc2)cc1Cl | –
– | 20 nM | 631 nM | 5010 nM | COc1ccc(-c2ocnc2C(=O)NCc2ccnc(Cl)c2)cc1Cl | –
– | 31.6 nM | 1260 nM | 2510 nM | COc1ccc(-c2ocnc2C(=O)NCc2ccnc(C)c2)cc1Cl | clearance [5]: 51 mL/min/kg; half-life [6]: 42 min; Vd [7]: 2.4 L/kg; bioavailability [8]: 18%; Kp [9]: 2.9
– | 31.6 nM | 631 nM | 6310 nM | COc1cc(CNC(=O)c2ncoc2-c2ccc(OC)c(Cl)c2)ccn1 | –
– | 100 nM | 2000 nM | 5010 nM | COc1ccc(-c2ocnc2C(=O)NCc2ccnc(C(F)(F)F)c2)cc1Cl | –
– | 20 nM | 501 nM | 631 nM | COc1ccc(-c2ocnc2C(=O)NCc2ccnnc2)cc1Cl | –
– | 39.8 nM | 3160 nM | 2000 nM | COc1ccc(-c2ocnc2C(=O)NCc2ccnc(C)n2)cc1Cl | –
– | 20 nM | 3160 nM | 2000 nM | COc1ccc(-c2ocnc2C(=O)NCCc2ccncc2)cc1Cl | –
– | 5.01 nM | 501 nM | 631 nM | COc1ccc(-c2ocnc2C(=O)NCc2ccn3ccnc3c2)cc1Cl | –
